Active and inactive are the calls of the source. The calls are words filed in the database; no cut-off is given here.
What was measured:
Rattus norvegicus [1] = assay: Hypotensive activity in po dosed spontaneously hypertensive Wistar-Okamoto rat assessed as dose required to cause 30 mmHg fall of blood pressure administered for 5 days; type: functional; conditions: 120 h, read-out: MED
[2] = Toxicity in po dosed mouse assessed as mortality after 7 days; conditions: in vivo
Rattus norvegicus [3] = assay: Hypotensive activity in spontaneously hypertensive Wistar-Okamoto rat assessed as time required for persistence of hypotensive effect at 10 mg/kg, po; type: functional
Outline: (§1)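 SHR (Wistar-Okamoto), five per dose, were given an oral dose in 0.5% carboxymethylcellulose. Indirect cuff pressure in restrained conscious rats was read before dosing and at 2, 4, 6, 8, 12 and 24 h. Duration (h) was scored while pressure remained 15 mmHg or more below the initial reading.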

Rattus norvegicus [4] = assay: Hypotensive activity in spontaneously hypertensive Wistar-Okamoto rat assessed as maximum change in mean blood pressure at 2.5 mg/kg, po relative to control; type: functional
Outline: (§2)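 Spontaneously hypertensive Wistar-Okamoto rats, five per dose, received compound orally, dissolved or suspended in 0.5% carboxymethylcellulose. Blood pressure was measured indirectly by tail cuff in restrained conscious rats before dosing and at 2, 4, 6, 8, 12 and 24 h. Maximum change was measured after a single administration and given as mean ± error.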

Canis familiaris [5] = assay: Hypotensive activity in conscious renal hypertensive dog assessed as maximum change in mean blood pressure at 10 mg/kg, po measured for 8 hrs relative to control; type: functional, Canis lupus familiaris
Outline: (§3)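 Renal hypertensive dogs, conscious, dosed orally in soft gelatin capsules, three dogs per dose. Mean blood pressure was taken indirectly with an Arteriosonde, standing animals in a semi-insonorized room, just before dosing and then hourly for 8 h. Maximum change was measured after a single administration and given as mean ± error.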

[6] = Toxicity in po dosed Sprague-Dawley rat assessed as mortality after 7 days; type: organism-based; conditions: in vivo
Canis familiaris [7] = assay: Hypotensive activity in conscious renal hypertensive dog assessed as time required for persistence of hypotensive effect at 5 mg/kg, po measured for 8 hrs; type: functional, Canis lupus familiaris
Outline: (§4)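 Conscious renal hypertensive dogs received single oral doses in soft gelatin capsules, three per dose. Indirect standing blood pressure was read before dosing and hourly to 8 h. Duration (h) was the time the pressure stayed 15 mmHg or more below the initial value, which was taken as persistence of the hypotensive effect.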

Rattus norvegicus [8] = assay: Hypotensive activity in spontaneously hypertensive Wistar-Okamoto rat assessed as time required for persistence of hypotensive effect at 5 mg/kg, po; type: functional; outline: as §1
Canis familiaris [9] = assay: Hypotensive activity in conscious renal hypertensive dog assessed as maximum change in mean blood pressure at 2.5 mg/kg, po measured for 8 hrs relative to control; type: functional, Canis lupus familiaris; outline: as §3
Canis familiaris [10] = assay: Hypotensive activity in conscious renal hypertensive dog assessed as maximum change in mean blood pressure at 5 mg/kg, po measured for 8 hrs relative to control; type: functional, Canis lupus familiaris; outline: as §3
Canis familiaris [11] = assay: Hypotensive activity in conscious renal hypertensive dog assessed as time required for persistence of hypotensive effect at 10 mg/kg, po measured for 8 hrs; type: functional, Canis lupus familiaris; outline: as §4
Canis familiaris [12] = assay: Hypotensive activity in conscious renal hypertensive dog assessed as time required for persistence of hypotensive effect at 2.5 mg/kg, po measured for 8 hrs; type: functional, Canis lupus familiaris; outline: as §4
Rattus norvegicus [13] = assay: Hypotensive activity in spontaneously hypertensive Wistar-Okamoto rat assessed as maximum change in mean blood pressure at 5 mg/kg, po relative to control; type: functional; outline: as §2
Rattus norvegicus [14] = assay: Hypotensive activity in spontaneously hypertensive Wistar-Okamoto rat assessed as time required for persistence of hypotensive effect at 2.5 mg/kg, po; type: functional; outline: as §1
Rattus norvegicus [15] = assay: Hypotensive activity in spontaneously hypertensive Wistar-Okamoto rat assessed as maximum change in mean blood pressure at 10 mg/kg, po relative to control; type: functional; outline: as §2
Canis familiaris [16] = assay: Hypotensive activity in conscious renal hypertensive dog assessed as time required for persistence of hypotensive effect at 0.25 mg/kg, po measured for 8 hrs; type: functional, Canis lupus familiaris; outline: as §4
Canis familiaris [17] = assay: Hypotensive activity in conscious renal hypertensive dog assessed as maximum change in mean blood pressure at 0.05 mg/kg, po measured for 8 hrs relative to control; type: functional, Canis lupus familiaris; outline: as §3
Rattus norvegicus [18] = assay: Hypotensive activity in spontaneously hypertensive Wistar-Okamoto rat assessed as time required for persistence of hypotensive effect at 0.1 mg/kg, po; type: functional; outline: as §1
Rattus norvegicus [19] = assay: Hypotensive activity in spontaneously hypertensive Wistar-Okamoto rat assessed as maximum change in mean blood pressure at 0.01 mg/kg, po relative to control; type: functional; outline: as §2
Canis familiaris [20] = assay: Hypotensive activity in conscious renal hypertensive dog assessed as maximum change in mean blood pressure at 0.1 mg/kg, po measured for 8 hrs relative to control; type: functional, Canis lupus familiaris; outline: as §3
Canis familiaris [21] = assay: Hypotensive activity in conscious renal hypertensive dog assessed as time required for persistence of hypotensive effect at 0.1 mg/kg, po measured for 8 hrs; type: functional, Canis lupus familiaris; outline: as §4
Rattus norvegicus [22] = assay: Hypotensive activity in spontaneously hypertensive Wistar-Okamoto rat assessed as time required for persistence of hypotensive effect at 0.01 mg/kg, po; type: functional; outline: as §1
Rattus norvegicus [23] = assay: Toxicity in rat assessed as change in cardiac noradrenaline level at 0.1 mg/kg for 5 days; type: organism-based, Heart; set-up: dose 0.1 mg/kg; conditions: in vivo, 120 h
Outline: (§5)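 Rats were given single or repeated (5 days) administration, and cardiac noradrenaline levels were measured.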

Rattus norvegicus [24] = species on record: Rattus norvegicus; assay: Toxicity in rat assessed as effect on contraction of nictitating membranes by preganglionic stimulation; type: organism-based, Nictitating membrane; conditions: in vivo
Canis familiaris [25] = assay: Hypotensive activity in conscious renal hypertensive dog assessed as time required for persistence of hypotensive effect at 0.05 mg/kg, po measured for 8 hrs; type: functional, Canis lupus familiaris; outline: as §4
Rattus norvegicus [26] = assay: Hypotensive activity in spontaneously hypertensive Wistar-Okamoto rat assessed as time required for persistence of hypotensive effect at 0.05 mg/kg, po; type: functional; outline: as §1
Rattus norvegicus [27] = assay: Hypotensive activity in po dosed spontaneously hypertensive Wistar-Okamoto rat relative to guancydine; type: functional
Felis catus = species on record: Felis catus; assay: Hypotensive activity in decerebrated cat; type: functional, organism-based
Canis familiaris [28] = assay: Hypotensive activity in conscious renal hypertensive dog assessed as maximum change in mean blood pressure at 0.25 mg/kg, po measured for 8 hrs relative to control; type: functional, Canis lupus familiaris; outline: as §3
Rattus norvegicus [29] = assay: Hypotensive activity in spontaneously hypertensive Wistar-Okamoto rat assessed as maximum change in mean blood pressure at 0.1 mg/kg, po relative to control; type: functional; outline: as §2
Rattus norvegicus [30] = assay: Toxicity in rat assessed as change in cardiac noradrenaline level at 0.1 mg/kg; type: organism-based, Heart; set-up: dose 0.1 mg/kg; conditions: in vivo; outline: as §5
Rattus norvegicus [31] = assay: Hypotensive activity in spontaneously hypertensive Wistar-Okamoto rat assessed as maximum change in mean blood pressure at 0.05 mg/kg, po relative to control; type: functional; outline: as §2

Work on `N#CN/C(=N\C1CCCC1)Nc1cccnc1` yielded a minimal effective dose (Rattus norvegicus [1]) of 20 mg/kg and an LD50 at 168 h [2] of 1000 mg/kg.
`CCC(C)(C)N/C(=N\C#N)Nc1c(C)cccc1C` gave a minimal effective dose (Rattus norvegicus [1]) of 50 mg/kg and an LD50 at 168 h [2] of over 1000 mg/kg.
Molecule `CCC(C)(C)/N=C(/S)Nc1cccnc1` has a Time (Rattus norvegicus [3]) of over 4 h, an Activity (Rattus norvegicus [4]) of -35 mmHg and an Activity (Canis familiaris [5]) of -43 mmHg. It also gave an LD50 at 168 h [6] of 460 mg/kg, a Time (Canis familiaris [7]) of 2 h and a Time (Rattus norvegicus [8]) of 2 h. For the same molecule, the Activity (Canis familiaris [9]) was -14 mmHg, the Activity (Canis familiaris [10]) was -28 mmHg and the Time (Canis familiaris [11]) was 4 h. The Time (Canis familiaris [12]) was 2 h, the Activity (Rattus norvegicus [13]) was -47 mmHg and the Time (Rattus norvegicus [14]) was 2 h. It also gave an Activity (Rattus norvegicus [15]) of -69 mmHg.
With `CC(C)(C)N/C(=N\C#N)Nc1cnc2ccccc2c1` the minimal effective dose (Rattus norvegicus [1]) was 20 mg/kg and the LD50 at 168 h [2] was over 1000 mg/kg.
In the case of `CC(/N=C(\NC#N)Nc1ccncc1)C1CC1` (centres undefined), the minimal effective dose (Rattus norvegicus [1]) is reported as 3 mg/kg and the LD50 at 168 h [2] is reported as 200 mg/kg.
With `N#CN/C(=N\c1ccccc1)Nc1ccncc1` the minimal effective dose (Rattus norvegicus [1]) was 50 mg/kg and the LD50 at 168 h [2] was over 1000 mg/kg.
With `Cc1cc(C)c(/N=C(\NC#N)NC(C)(C)C)c(C)n1` the minimal effective dose (Rattus norvegicus [1]) was over 50 mg/kg and the LD50 at 168 h [2] was over 1000 mg/kg.
`CCC(C)(C)N/C(=N\C#N)Nc1cc(C)nc2ccccc12` gave a minimal effective dose (Rattus norvegicus [1]) of 10 mg/kg and an LD50 at 168 h [2] of over 1000 mg/kg.
In the case of `CCC(C)(C)N/C(=N\C#N)Nc1ccc(OC)cc1`, the minimal effective dose (Rattus norvegicus [1]) is reported as 50 mg/kg and the LD50 at 168 h [2] is reported as over 1000 mg/kg.
With `CN1CCN(/C(=N/C#N)NC(C)(C)C)CC1` the minimal effective dose (Rattus norvegicus [1]) was over 50 mg/kg and the LD50 at 168 h [2] was over 1000 mg/kg.
With `CC(C)(C)/N=C(/NC#N)Nc1cccnc1` the Time (Canis familiaris [16]) was 6 h, the Activity (Canis familiaris [17]) was -25 mmHg and the minimal effective dose (Rattus norvegicus [1]) was 0.1 mg/kg. For the same molecule, the Time (Rattus norvegicus [18]) was over 8 h, the LD50 at 168 h [6] was 278 mg/kg and the Activity (Rattus norvegicus [19]) was -26 mmHg. For the same molecule, the LD50 at 168 h [2] was over 1000 mg/kg, the Activity (Canis familiaris [20]) was -45 mmHg and the Time (Canis familiaris [21]) was 4 h. The Time (Rattus norvegicus [22]) was 4 h, the Activity (Rattus norvegicus [23]) was “Non-toxic” and the Activity (Rattus norvegicus [24]) was “Non-toxic”. The Time (Canis familiaris [25]) was 2 h, the Time (Rattus norvegicus [26]) was 6 h and the “fold change (FC)” value (Rattus norvegicus [27]) was 100. For the same molecule, the Activity (Felis catus) was “Active”, the Activity (Canis familiaris [28]) was -62 mmHg and the Activity (Rattus norvegicus [29]) was -72 mmHg. The Activity (Rattus norvegicus [30]) was “Non-toxic” and the Activity (Rattus norvegicus [31]) was -37 mmHg.
Work on `N#CN/C(=N\c1cccnc1)N1CCCCC1` yielded a minimal effective dose (Rattus norvegicus [1]) of 20 mg/kg and an LD50 at 168 h [2] of over 1000 mg/kg.
Work on `CC(C)(C)/N=C(\NC#N)Nc1ccc(Cl)nc1Cl` yielded a minimal effective dose (Rattus norvegicus [1]) of over 50 mg/kg and an LD50 at 168 h [2] of over 1000 mg/kg.
For `CCC(C)(C)/N=C(\NC#N)Nc1c(C)cc(C)nc1C`, the minimal effective dose (Rattus norvegicus [1]) was over 25 mg/kg and the LD50 at 168 h [2] was 800 mg/kg.
In the case of `CCC(C)(C)N/C(=N\C(=O)C(F)(F)F)Nc1cccnc1`, the minimal effective dose (Rattus norvegicus [1]) is reported as over 50 mg/kg and the LD50 at 168 h [2] is reported as over 1000 mg/kg.
